Source: PMC2583325 (Insect biochemistry and molecular biology, 2008)

Experiments:
TSGP4 = target: T1, TSGP4 (Ornithodoros kalahariensis, UniProt Q8I9T9); experiment: isothermal titration calorimetry; assay type: binding
T1 sequence (Q8I9T9 21-176): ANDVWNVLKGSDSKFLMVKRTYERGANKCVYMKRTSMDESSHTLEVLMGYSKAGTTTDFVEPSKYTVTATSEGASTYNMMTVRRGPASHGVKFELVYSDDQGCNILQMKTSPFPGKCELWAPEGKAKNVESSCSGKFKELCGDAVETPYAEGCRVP
Method in brief: (§1)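 Recombinantly expressed tick salivary lipocalin, checked for quality, in isothermal titration calorimetry on a VP-ITC instrument. Protein at 2 µM titrated against 20 µM lipid-derived ligand (fatty acid, leukotrienes, thromboxane analogues, prostaglandin, PAF) unless otherwise indicated. Stoichiometry (N), KD, ΔH and TΔS fitted per titration; S.E.M. is deviation of the data from the fit.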

AM-33 = target: T2, AM-33 (Argas monolakensis, UniProt Q09JW0); experiment: isothermal titration calorimetry; assay type: binding
T2 sequence (Q09JW0 19-179): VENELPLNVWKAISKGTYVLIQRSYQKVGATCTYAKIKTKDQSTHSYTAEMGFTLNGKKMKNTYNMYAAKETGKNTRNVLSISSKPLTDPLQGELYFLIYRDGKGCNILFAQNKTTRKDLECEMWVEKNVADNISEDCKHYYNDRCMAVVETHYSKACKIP
Method in brief: as §1

SMILES	Kd (TSGP4) [nM]	Kd (AM-33) [nM]
CCCCC/C=C\C/C=C\C/C=C\C/C=C\CCCC(=O)O [Arachidonic acid]	155 ± 43	613 ± 198
CCCCC/C=C\C[C@@H](O)/C=C/C=C/C=C\[C@@H](O)CCCC(=O)O [LTB4]	1000 ± 476	587 ± 286
CCCCC/C=C\C\C=C/C=C/C=C/[C@@H](SC[C@H](NC(=O)CC[C@H](N)C(=O)O)C(=O)NCC(=O)O)[C@@H](O)CCCC(=O)O [LTC4]	≤ 2	2.2 ± 0.4
CCCCC/C=C\C\C=C/C=C/C=C/[C@@H](SC[C@H](N)C(=O)NCC(=O)O)[C@@H](O)CCCC(=O)O [LTD4]	≤ 2	≤ 2
CCCCC/C=C\C\C=C/C=C/C=C/[C@@H](SC[C@H](N)C(=O)O)[C@@H](O)CCCC(=O)O [LTE4]	10.8 ± 2	68 ± 6.6
